# Tested on: U2OS
# Assay: Multiplex assay against U2OS
# Assay type: toxicity, cell-based
# Conditions: human
# Outline: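 Four dyes were applied at seeding to live cells: Hoechst33342, BioTracker Green Microtubule Cytoskeleton Dye, MitoTracker Red and Annexin V Alexa Fluor 680. Imaging after compound addition used a CQ1 microscope at 37°C and 5% CO2. CellPathfinder machine-learning gating then sorted cells into Hoechst high-intensity objects or normal cells, normal cells into healthy, pyknosed or fragmented nuclei, and pyknosed cells into mitotic or apoptotic, with tubulin, mitochondrial-mass and membrane-permeability phenotypes given as per cents of healthy-nucleus cells.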
# [1] = 12 h, 1 µM, compound concentration 1 uM, replicate 1
# [2] = 12 h, 1 µM, compound concentration 1 uM, replicate 2
# [3] = 12 h, 10 µM, compound concentration 10 uM, replicate 1
# [4] = 12 h, 10 µM, compound concentration 10 uM, replicate 2
# [5] = 24 h, 1 µM, compound concentration 1 uM, replicate 1
# [6] = 24 h, 1 µM, compound concentration 1 uM, replicate 2
# [7] = 24 h, 10 µM, compound concentration 10 uM, replicate 1
# [8] = 24 h, 10 µM, compound concentration 10 uM, replicate 2
# [9] = 48 h, 1 µM, compound concentration 1 uM, replicate 1
# [10] = 48 h, 1 µM, compound concentration 1 uM, replicate 2
# [11] = 48 h, 10 µM, compound concentration 10 uM, replicate 1
# [12] = 48 h, 10 µM, compound concentration 10 uM, replicate 2
compound,measurement,setting,value
CN(C)C(=O)N[C@H]1CC[C@H](CCN2CCN(c3cccc(Cl)c3Cl)CC2)CC1.Cl [CARIPRAZINE HYDROCHLORIDE],Population Apoptotic (%),[1],20%
same,Population Fragmented Nuclei (%),[1],14%
same,Population Healthy Nuclei (%),[1],79%
same,Population Hoechst High Intensity Objects (%),[1],8%
same,Population Membrane Permeable-Phenotype (%),[1],4%
same,Population Mitotic Cells (%),[1],80%
same,Population Normal (%),[1],91%
same,Population Pyknosed Nuclei (%),[1],6%
same,Population Tubulin-Different-Phenotype (%),[1],14%
same,Total Cell Count,[1],84
same,Population Apoptotic (%),[2],60%
same,Population Fragmented Nuclei (%),[2],7%
same,Population Healthy Nuclei (%),[2],84%
same,Population Hoechst High Intensity Objects (%),[2],6%
same,Population Membrane Permeable-Phenotype (%),[2],6%
same,Population Mitochondria Different-Phenotype (%),[2],29%
same,Population Mitotic Cells (%),[2],40%
same,Population Normal (%),[2],93%
same,Population Pyknosed Nuclei (%),[2],8%
same,Population Tubulin-Different-Phenotype (%),[2],22%
same,Total Cell Count,[2],61
same,Population Apoptotic (%),[3],50%
same,Population Fragmented Nuclei (%),[3],15%
same,Population Healthy Nuclei (%),[3],59%
same,Population Hoechst High Intensity Objects (%),[3],8%
same,Population Membrane Permeable-Phenotype (%),[3],14%
same,Population Mitochondria Different-Phenotype (%),[3],97%
same,Population Mitotic Cells (%),[3],50%
same,Population Normal (%),[3],91%
same,Population Tubulin-Different-Phenotype (%),[3],100%
same,Total Cell Count,[3],78
same,Population Apoptotic (%),[4],36%
same,Population Fragmented Nuclei (%),[4],17%
same,Population Healthy Nuclei (%),[4],57%
same,Population Hoechst High Intensity Objects (%),[4],3%
same,Population Membrane Permeable-Phenotype (%),[4],47%
same,Population Mitochondria Different-Phenotype (%),[4],95%
same,Population Mitotic Cells (%),[4],63%
same,Population Normal (%),[4],96%
same,Population Pyknosed Nuclei (%),[4],25%
same,Population Tubulin-Different-Phenotype (%),[4],95%
same,Total Cell Count,[4],79
same,Population Apoptotic (%),[5],41%
same,Population Fragmented Nuclei (%),[5],13%
same,Population Healthy Nuclei (%),[5],73%
same,Population Hoechst High Intensity Objects (%),[5],9%
same,Population Membrane Permeable-Phenotype (%),[5],4%
same,Population Mitochondria Different-Phenotype (%),[5],17%
same,Population Mitotic Cells (%),[5],58%
same,Population Normal (%),[5],90%
same,Population Pyknosed Nuclei (%),[5],13%
same,Population Tubulin-Different-Phenotype (%),[5],8%
same,Total Cell Count,[5],102
same,Population Apoptotic (%),[6],66%
same,Population Fragmented Nuclei (%),[6],6%
same,Population Healthy Nuclei (%),[6],84%
same,Population Hoechst High Intensity Objects (%),[6],4%
same,Population Membrane Permeable-Phenotype (%),[6],7%
same,Population Mitochondria Different-Phenotype (%),[6],22%
same,Population Mitotic Cells (%),[6],33%
same,Population Normal (%),[6],95%
same,Population Pyknosed Nuclei (%),[6],9%
same,Population Tubulin-Different-Phenotype (%),[6],14%
same,Total Cell Count,[6],67
same,Population Apoptotic (%),[7],57%
same,Population Fragmented Nuclei (%),[7],13%
same,Population Healthy Nuclei (%),[7],57%
same,Population Hoechst High Intensity Objects (%),[7],13%
same,Population Membrane Permeable-Phenotype (%),[7],28%
same,Population Mitochondria Different-Phenotype (%),[7],97%
same,Population Mitotic Cells (%),[7],42%
same,Population Normal (%),[7],86%
same,Population Pyknosed Nuclei (%),[7],28%
same,Total Cell Count,[7],84
same,Population Apoptotic (%),[8],94%
same,Population Fragmented Nuclei (%),[8],23%
same,Population Healthy Nuclei (%),[8],55%
same,Population Hoechst High Intensity Objects (%),[8],3%
same,Population Membrane Permeable-Phenotype (%),[8],42%
same,Population Mitochondria Different-Phenotype (%),[8],95%
same,Population Mitotic Cells (%),[8],5%
same,Population Normal (%),[8],96%
same,Population Pyknosed Nuclei (%),[8],20%
same,Population Tubulin-Different-Phenotype (%),[8],95%
same,Total Cell Count,[8],87
same,Population Apoptotic (%),[9],27%
same,Population Fragmented Nuclei (%),[9],9%
same,Population Hoechst High Intensity Objects (%),[9],6%
same,Population Membrane Permeable-Phenotype (%),[9],0%
same,Population Mitochondria Different-Phenotype (%),[9],12%
same,Population Mitotic Cells (%),[9],72%
same,Population Normal (%),[9],93%
same,Population Pyknosed Nuclei (%),[9],8%
same,Population Tubulin-Different-Phenotype (%),[9],7%
same,Total Cell Count,[9],140
same,Population Apoptotic (%),[10],50%
same,Population Fragmented Nuclei (%),[10],6%
same,Population Healthy Nuclei (%),[10],82%
same,Population Hoechst High Intensity Objects (%),[10],2%
same,Population Membrane Permeable-Phenotype (%),[10],9%
same,Population Mitochondria Different-Phenotype (%),[10],15%
same,Population Mitotic Cells (%),[10],50%
same,Population Normal (%),[10],97%
same,Population Pyknosed Nuclei (%),[10],10%
same,Population Tubulin-Different-Phenotype (%),[10],13%
same,Total Cell Count,[10],94
same,Population Apoptotic (%),[11],79%
same,Population Fragmented Nuclei (%),[11],12%
same,Population Healthy Nuclei (%),[11],59%
same,Population Hoechst High Intensity Objects (%),[11],13%
same,Population Membrane Permeable-Phenotype (%),[11],26%
same,Population Mitochondria Different-Phenotype (%),[11],96%
same,Population Mitotic Cells (%),[11],20%
same,Population Normal (%),[11],86%
same,Population Pyknosed Nuclei (%),[11],27%
same,Population Tubulin-Different-Phenotype (%),[11],96%
same,Total Cell Count,[11],101
same,Population Apoptotic (%),[12],70%
same,Population Fragmented Nuclei (%),[12],20%
same,Population Healthy Nuclei (%),[12],53%
same,Population Hoechst High Intensity Objects (%),[12],2%
same,Population Membrane Permeable-Phenotype (%),[12],42%
same,Population Mitochondria Different-Phenotype (%),[12],89%
same,Population Mitotic Cells (%),[12],29%
same,Population Normal (%),[12],97%
same,Population Pyknosed Nuclei (%),[12],25%
same,Population Tubulin-Different-Phenotype (%),[12],82%
same,Total Cell Count,[12],108

# Reference: ChEMBL document CHEMBL4689842, “EUbOPEN Chemogenomics Library wave 1” (2021)
